The source made the active and inactive calls. The rule behind the calls is not given here.
Tests used:
[1] = organism: Oryctolagus cuniculus; test: Antihypertensive activity in New Zealand rabbit assessed as reduction in intraocular pressure at 100 uM after 8 hrs relative to control; format: functional
Method in brief: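 Male New Zealand white rabbits (2.5 ± 0.5 kg). 100 μM, 10 μL applied unilaterally to the cornea; contralateral eye got the same volume of saline (0.9% NaCl). IOP read by rebound tonometer without anesthetic, twice before dosing, then followed up to 8 h. Blinded design. Mean ± SEM of 8–10 independent experiments.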

[2] = Chemical stability assessed as enzymatic stability at 100 uM after 20 mins in presence of human NPP3; format: physicochemical
Method in brief: (§1)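 Human NPP1 or NPP3 extract was preincubated 3 min at 37 °C in 1 mM CaCl2, 140 mM NaCl, 5 mM KCl, 50 mM Tris pH 8.5. Nucleotide was added at 100 μM final. After 20 min the reaction was quenched into ice-cold 1 M perchloric acid and neutralised with KOH. Degradation was read by reverse-phase HPLC (TBA/EDTA/phosphate, pH 7.0).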

[3] = Chemical stability assessed as enzymatic stability at 100 uM after 20 mins in presence of human NTPDase3; format: physicochemical
Method in brief: (§2)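 Crude extracts of COS-7 cells transiently transfected with the NTPDase. Extract preincubated 3 min at 37 °C in Tris-Ringer buffer, pH 7.4. Substrate added at 100 μM final; reaction stopped at 20 min with malachite green. Released Pi read at 630 nm. Activity of untransfected-cell extract subtracted.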

[4] = biological target: P2Y purinoceptor 1 (Meleagris gallopavo, UniProt P49652); test: Agonist activity at turkey P2Y1 receptor expressed in human […] receptor assessed as induction of intracellular calcium mobilization; format: functional, cell-based
[5] = Chemical stability assessed as enzymatic stability at 100 uM after 20 mins in presence of human NTPDase1; format: physicochemical; method in brief: as §2
[6] = tested on: Serum; test: Half life in human serum; format: ADME, cell-free
Method in brief: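 Serum came from healthy volunteers' blood, held 12 h at 4 °C, centrifuged and stored at −80 °C. Nucleotide (4.5 μL of 40 mM stock) was incubated with 180 μL serum plus 540 μL RPMI-1640 at 37 °C for up to 24 h, sampled at 0.5–12 h intervals. Samples were heat-stopped at 80 °C, cleaned up by extraction and anion-exchange, then analysed by HPLC. Hydrolysis rate came from peak-area change over time.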

[7] = Chemical stability assessed as enzymatic stability at 100 uM after 20 mins in presence of human NTPDase2; format: physicochemical; method in brief: as §2
[8] = Chemical stability assessed as enzymatic stability at 100 uM after 20 mins in presence of human NPP1; format: physicochemical; method in brief: as §1
[9] = Association constant pKa of the compound; format: physicochemical
[10] = Chemical stability assessed as enzymatic stability at 100 uM after 20 mins in presence of human NTPDase8; format: physicochemical; method in brief: as §2
[11] = Chemical stability assessed as half life of hydrolysis at pH 1.4; format: physicochemical; conditions: buffer
Method in brief: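 Analogue (1.5 mg) in 0.2 M HCl/KCl buffer (0.8 mL), adjusted to pH 1.4, held at 37 °C for 1–31 days. Sampled at 1–24 h intervals and analysed by reverse-phase HPLC. Half-life derived from peak integration over time.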

[12] = organism: Oryctolagus cuniculus; test: Antihypertensive activity in New Zealand rabbit assessed as reduction in intraocular pressure at 1 nM to 100 uM after 8 hrs relative to control; format: functional, Eye
Method in brief: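 Male New Zealand white rabbits (2.5 ± 0.5 kg). 10 μL of 1 nM–100 μM solution instilled unilaterally on the cornea; contralateral eye got saline (0.9% NaCl, vehicle). IOP read by rebound tonometer without anesthetic, twice before dosing. Maximal response at each dose was plotted against concentration and fitted for pD2; EC50 taken as antilog of −pD2. One dose per animal per day, washout ≥2 days. Experimenter blinded.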

P2Y purinoceptor 1, sequence (P49652 whole entry): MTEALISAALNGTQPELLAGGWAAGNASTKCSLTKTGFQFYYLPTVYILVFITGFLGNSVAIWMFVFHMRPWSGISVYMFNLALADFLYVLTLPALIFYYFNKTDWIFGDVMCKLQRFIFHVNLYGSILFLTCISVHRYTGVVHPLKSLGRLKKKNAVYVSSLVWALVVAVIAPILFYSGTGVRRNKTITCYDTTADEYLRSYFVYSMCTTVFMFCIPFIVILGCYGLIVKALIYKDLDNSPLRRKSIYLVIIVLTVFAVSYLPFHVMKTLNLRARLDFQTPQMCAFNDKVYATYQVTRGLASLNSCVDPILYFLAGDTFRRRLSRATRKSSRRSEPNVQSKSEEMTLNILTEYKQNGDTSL

Row | Structure (SMILES) | Activity ([1]; Eye) | Activity [2] [%] | EC50 ([4]; read-out: EC50) [nM] | Activity [5] [%] | Activity [7] [%] | Activity [8] [%] | pKa [9] | Activity [10] [%] | also measured
1 | BP(=O)(OC[C@H]1O[C@@H](n2cnc3c(N)nc(SC)nc32)[C@H](O)[C@@H]1O)OP(=O)(O)C(Cl)(Cl)P(=O)(O)O (stereo in doubt; 12A) [listing 1 of 2 here] | Active |  |  |  |  |  |  |  | 
2 | BP(=O)(OC[C@H]1O[C@@H](n2cnc3c(N)nc(SC)nc32)[C@H](O)[C@@H]1O)OP(=O)(O)C(Cl)(Cl)P(=O)(O)O (stereo in doubt; 12B) [listing 1 of 2 here] | Active |  |  |  |  |  |  |  | 
3 | CSc1nc(N)c2ncn([C@@H]3O[C@H](COP(=O)(O)OP(=O)(O)C(F)(F)P(=O)(O)O)[C@@H](O)[C@H]3O)c2n1 | inactive | 0.5 | 760 | 2.6 | 1.1 | 6.2 | 7 | 5.2 | Activity [3]: 2.6%; t1/2 [6]: 12.4 h
4 | BP(=O)(OC[C@H]1O[C@@H](n2cnc3c(N)ncnc32)[C@H](O)[C@@H]1O)OP(=O)(O)C(Cl)(Cl)P(=O)(O)O (stereo in doubt; 11A) [listing 1 of 2 here] | inactive |  |  |  |  |  |  |  | 
5 | BP(=O)(OC[C@H]1O[C@@H](n2cnc3c(N)ncnc32)[C@H](O)[C@@H]1O)OP(=O)(O)C(Cl)(Cl)P(=O)(O)O (stereo in doubt; 11A) [listing 2 of 2 here] |  |  |  | 5.5 | 1.3 | 5.3 | 7 | 4.4 | Activity [3]: 2.6%; EC50 [4]: Not Active
6 | BP(=O)(OC[C@H]1O[C@@H](n2cnc3c(N)nc(SC)nc32)[C@H](O)[C@@H]1O)OP(=O)(O)CP(=O)(O)O (stereo not given in full) |  |  |  |  |  |  | 8.4 |  | half-life [11]: 14.5 h
7 | CSc1nc(N)c2ncn([C@@H]3O[C@H](COP(=O)(O)OP(=O)(O)C(Cl)(Cl)P(=O)(O)O)[C@@H](O)[C@H]3O)c2n1 |  | 1.9 | 9540 | 0.5 | 0.5 | 5.8 | 7 |  | Activity [1]: 32%
8 | CSc1nc(N)c2ncn([C@@H]3O[C@H](COP(=O)(O)OP(=O)(O)CP(=O)(O)O)[C@@H](O)[C@H]3O)c2n1 |  |  |  |  |  |  |  |  | t1/2 [11]: 65 h; pD2 [12]: 4.5; Activity [1]: 32%
9 | BP(=O)(OC[C@H]1O[C@@H](n2cnc3c(N)ncnc32)[C@H](O)[C@@H]1O)OP(=O)(O)C(Cl)(Cl)P(=O)(O)O (stereo in doubt; 11B) [listing 1 of 2 here] | Active |  |  |  |  |  |  |  | 
10 | BP(=O)(OC[C@H]1O[C@@H](n2cnc3c(N)nc(SC)nc32)[C@H](O)[C@@H]1O)OP(=O)(O)C(Cl)(Cl)P(=O)(O)O (stereo in doubt; 12A) [listing 2 of 2 here] |  | 5 | 570 | 0.7 | 1.5 | 0.7 | 7 |  | Activity [3]: 0.3%
11 | BP(=O)(OC[C@H]1O[C@@H](n2cnc3c(N)nc(SC)nc32)[C@H](O)[C@@H]1O)OP(=O)(O)C(Cl)(Cl)P(=O)(O)O (stereo in doubt; 12B) [listing 2 of 2 here] |  |  | 1200 |  |  | 4 |  | 1.8 | 
12 | CSc1nc(N)c2ncn([C@@H]3O[C@H](COP(=O)(O)C(F)(F)P(=O)(O)O)[C@@H](O)[C@H]3O)c2n1 | Active |  | 980 | 1.3 | 2.4 | 3.9 | 7 | 0.1 | pD2 [12]: 5.1
13 | BP(=O)(OC[C@H]1O[C@@H](n2cnc3c(N)nc(SC)nc32)[C@H](O)[C@@H]1O)OP(=O)(O)C(F)(F)P(=O)(O)O (stereo in doubt; 10B) |  | 3.2 | 2130 | 0.4 | 0.9 | 3.4 |  |  | 
14 | BP(=O)(OC[C@H]1O[C@@H](n2cnc3c(N)nc(SC)nc32)[C@H](O)[C@@H]1O)OP(=O)(O)C(F)(F)P(=O)(O)O (stereo in doubt; 10A) |  | 10 |  | 1 | 1.8 | 4 | 7 | 1.7 | Activity [3]: 4.4%; EC50 [4]: Not Active
15 | CSc1nc(N)c2ncn([C@@H]3O[C@H](COP(=O)(O)C(Cl)(Cl)P(=O)(O)O)[C@@H](O)[C@H]3O)c2n1 | Active | 1.8 | 3100 |  | 1.7 | 3.3 | 7 |  | pD2 [12]: 4.5
16 | Nc1ncnc2c1ncn2[C@@H]1O[C@H](COP(=O)(O)OP(=O)(O)OP(=O)(O)O)[C@@H](O)[C@H]1O [ADENOSINE TRIPHOSPHATE] |  |  |  |  |  |  |  |  | t1/2 [6]: 4.9 h
17 | BP(=O)(OC[C@H]1O[C@@H](n2cnc3c(N)ncnc32)[C@H](O)[C@@H]1O)OP(=O)(O)CP(=O)(O)O (stereo not given in full) |  |  |  |  |  |  | 8.4 |  | half-life [11]: 19 h
18 | BP(=O)(OC[C@H]1O[C@@H](n2cnc3c(N)ncnc32)[C@H](O)[C@@H]1O)OP(=O)(O)C(Cl)(Cl)P(=O)(O)O (stereo in doubt; 11B) [listing 2 of 2 here] |  |  |  | 3.2 | 1.4 | 3.3 |  | 4 | Activity [3]: 3.1%; EC50 [4]: Not Active

Reference: ChEMBL document CHEMBL1156201, “2-MeS-beta,gamma-CCl2-ATP is a potent agent for reducing intraocular pressure” (J Med Chem, 2010)
